Activity calls are given as the source filed them.
How the values were obtained:
ScN2a [1] = assay: Anti-prion activity against RML prion protein in mouse N2a cells assessed as Scrapie prion protein level at 1 uM in absence of proteinase K by Western blotting analysis relative to control; type: cell-based
Method in brief: (§1)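 ScN2a or ScGT1 cells chronically infected with RML or 22L prions (N2a in MEM/10% FBS; GT1 in DMEM/10% FBS) treated 4 days with compound (DMSO stock diluted in EtOH, then medium; final DMSO ≤0.1%). Immunoblot with anti-PrP Fab W226, ECL, densitometry, normalized to untreated control (100%).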

ScN2a [2] = assay: Anti-prion activity against RML prion protein in mouse N2a cells assessed as Scrapie prion protein level at 1 uM in presence of proteinase K by Western blotting analysis relative to control; type: cell-based; method in brief: as §1
N2a [3] = assay: Cytotoxicity against mouse N2a cells assessed as reduction in cell viability incubated for 30 mins by Calcein assay; type: cell-based; details: 0.5 h
Method in brief: (§2)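 N2a, ScN2a, GT1 or ScGT1 cells seeded (2.5×10^4/mL MEM for N2a lines; 3×10^4/mL DMEM for GT1 lines), settled 1 day. Treated at 0.1, 1 and 10 µM for 5 days at 37 °C, 5% CO2. Read-outs: MTT (5 mg/mL, 3 h, DMSO/2-propanol solubilization, A590); CCK-8 (4 h, A450); calcein-AM (2.5 µM added, 30 min, 492/525 nm). Viability threshold 80%.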

N2a [4] = assay: Cytotoxicity against mouse N2a cells assessed as reduction in cell viability incubated for 3 hrs by MTT assay; type: cell-based; method in brief: as §2
N2a [5] = assay: Cytotoxicity against mouse N2a cells assessed as reduction in cell viability incubated for 4 hrs by CCK-8 assay; type: cell-based; method in brief: as §2
ScGT1 [6] = assay: Anti-prion activity against 22L prion protein in mouse ScGT1 cells assessed as Scrapie prion protein level at 4 uM in absence of proteinase K by Western blotting analysis relative to control; type: cell-based; method in brief: as §1
ScN2a [7] = assay: Anti-prion activity in mouse ScN2a cells at 1:5 Prp to compound concentration in absence of proteinase K by Western blotting analysis relative to control; type: functional
Method in brief: (§3)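 Filtered through 3 kDa centrifugal membrane; filtrate (or compound alone, with or without filtration) given to ScN2a cells 4 days. PK-digested/undigested lysates immunoblotted with W226; three independent experiments, control normalized to 100%.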

ScN2a [8] = assay: Anti-prion activity in mouse ScN2a cells at 1:2 Prp to compound concentration in absence of proteinase K by Western blotting analysis relative to control; type: functional; method in brief: as §3
N2a [9] = assay: Anti-prion activity in mouse N2a cells assessed as effect on localization of cell membrane at 0.4 uM by immunofluorescence staining assay; type: functional, cell-based
Method in brief: (§4)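 N2a cells on poly-lysine coverslips treated with 0.4 or 4 µM. Chilled on ice 15 min, live surface staining with W226 (1:200) 20 min on ice, then fixed in 4% PFA and blocked in 7% goat serum. Alexa488 anti-mouse secondary 1 h, DAPI counterstain, confocal imaging of surface PrPC.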

ScGT1 [10] = assay: Anti-prion activity against 22L prion protein in mouse ScGT1 cells assessed as Scrapie prion protein level at 4 uM in presence of proteinase K by Western blotting analysis relative to control; type: cell-based; method in brief: as §1
ScN2a [11] = assay: Anti-prion activity against 22L prion protein in mouse ScN2a cells assessed as Scrapie prion protein level at 4 uM in absence of proteinase K by Western blotting analysis relative to control; type: cell-based; method in brief: as §1
ScN2a [12] = assay: Anti-prion activity in mouse ScN2a cells at 1N in absence of proteinase K by Western blotting analysis relative to control; type: functional; method in brief: as §3
N2a [13] = assay: Anti-prion activity in mouse N2a cells assessed as effect on localization of cell membrane at 4 uM by immunofluorescence staining assay; type: functional, cell-based; method in brief: as §4
ScN2a [14] = assay: Anti-prion activity in mouse ScN2a cells at 1:1 Prp to compound concentration in absence of proteinase K by Western blotting analysis relative to control; type: functional; method in brief: as §3
ScN2a [15] = assay: Anti-prion activity in mouse ScN2a cells at 1N in presence of proteinase K by Western blotting analysis relative to control; type: functional; method in brief: as §3
ScN2a [16] = assay: Anti-prion activity in mouse ScN2a cells at 2:1 Prp to compound concentration in absence of proteinase K by Western blotting analysis relative to control; type: functional; method in brief: as §3
ScN2a [17] = assay: Anti-prion activity against RML prion protein in mouse ScN2a cells assessed as Scrapie prion protein level at 4 uM in presence of proteinase K by Western blotting analysis relative to control; type: cell-based; method in brief: as §1
ScN2a [18] = assay: Anti-prion activity in mouse ScN2a cells at 2:1 Prp to compound concentration in presence of proteinase K by Western blotting analysis relative to control; type: functional; method in brief: as §3
ScGT1 [19] = assay: Anti-prion activity against RML prion protein in mouse ScGT1 cells assessed as Scrapie prion protein level at 4 uM in absence of proteinase K by Western blotting analysis relative to control; type: cell-based; method in brief: as §1
ScN2a [20] = assay: Anti-prion activity in mouse ScN2a cells at 1:5 Prp to compound concentration in presence of proteinase K by Western blotting analysis relative to control; type: functional; method in brief: as §3
ScN2a [21] = assay: Anti-prion activity in mouse ScN2a cells at 1:1 Prp to compound concentration in presence of proteinase K by Western blotting analysis relative to control; type: functional; method in brief: as §3
ScN2a [22] = assay: Anti-prion activity in mouse ScN2a cells in absence of proteinase K by Western blotting analysis relative to control; type: functional; method in brief: as §1
[23] = Anti-prion activity against RML prion protein in mouse ScN2a cells in presence of proteinase K by Western blotting analysis; type: cell-based
Method in brief: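 ScN2a-RML cells treated 4 days with 8 concentrations from 0 to 4 µM. Lysates PK-digested (10 µg PK, 1 h, 37 °C) and ultracentrifuged. Pellets denatured in 8 M GdnHCl and coated on ELISA plates overnight at 4 °C. Detection with W226 (1.5 µg/mL), HRP secondary and TMB, A450. IC50 taken from the dose-response curve, with Western blot confirmation.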

ScN2a [24] = assay: Cytotoxicity against mouse ScN2a cells upto 10 uM; type: cell-based; method in brief: as §2
ScGT1 [25] = assay: Anti-prion activity against RML prion protein in mouse ScGT1 cells assessed as Scrapie prion protein level at 4 uM in presence of proteinase K by Western blotting analysis relative to control; type: cell-based; method in brief: as §1
ScN2a [26] = assay: Anti-prion activity against RML prion protein in mouse ScN2a cells assessed as Scrapie prion protein level at 4 uM in absence of proteinase K by Western blotting analysis relative to control; type: cell-based; method in brief: as §1
ScN2a [27] = assay: Anti-prion activity in mouse ScN2a cells at 1:2 Prp to compound concentration in presence of proteinase K by Western blotting analysis relative to control; type: functional; method in brief: as §3
ScN2a [28] = assay: Anti-prion activity in mouse ScN2a cells in presence of proteinase K by Western blotting analysis relative to control; type: functional; method in brief: as §1
ScN2a [29] = assay: Anti-prion activity against 22L prion protein in mouse ScN2a cells assessed as Scrapie prion protein level at 4 uM in presence of proteinase K by Western blotting analysis relative to control; type: cell-based; method in brief: as §1

C/C(=N\Nc1ccnc2cc(Cl)ccc12)c1ccc2c(c1)N(CCCN(C)C)c1ccccc1S2
Activity (ScN2a [1]): 68.7%
Activity (ScN2a [2]): 11.9%

COC(=O)c1ccc(COc2ccc(/C=N/Nc3ccnc4cc(Cl)ccc34)cc2OC)cc1
Activity (N2a [3]): Non-Toxic
Activity (N2a [4]): Non-Toxic
Activity (N2a [5]): Non-Toxic
Activity (ScN2a [1]): 95.6%
Activity (ScN2a [2]): 82.3%

O=C(Nc1ccc(Oc2ccccc2)cc1)c1cc2cc3ccc(Cl)cc3nc2o1
Activity (N2a [3]): Non-Toxic
Activity (N2a [4]): Non-Toxic
Activity (N2a [5]): Non-Toxic
Activity (ScN2a [1]): 92.6%
Activity (ScN2a [2]): 109%

CCc1ccc(CNC(=O)CSc2c3c(nc4cc(Cl)ccc24)CCCC3)cc1
Activity (N2a [3]): Non-Toxic
Activity (N2a [4]): Non-Toxic
Activity (N2a [5]): Non-Toxic
Activity (ScN2a [1]): 83.5%
Activity (ScN2a [2]): 77.1%

Cn1c(=O)c2cc(C(=O)N3CCC(Cc4ccccc4)CC3)sc2c2ccc(Cl)cc21
Activity (N2a [3]): Non-Toxic
Activity (N2a [4]): Non-Toxic
Activity (N2a [5]): Non-Toxic
Activity (ScN2a [1]): 99.6%
Activity (ScN2a [2]): 82.4%

CCOc1ccc(CNC(=O)CSc2c3c(nc4cc(Cl)ccc24)CCCC3)cc1
Activity (N2a [3]): Non-Toxic
Activity (N2a [4]): Non-Toxic
Activity (N2a [5]): Non-Toxic
Activity (ScN2a [1]): 110%
Activity (ScN2a [2]): 102%

Cn1c(CSc2ccnc3cc(Cl)ccc23)nnc1SCC(=O)N1CCN(c2ccccc2)CC1
Activity (N2a [3]): Non-Toxic
Activity (N2a [4]): Non-Toxic
Activity (N2a [5]): Non-Toxic
Activity (ScN2a [1]): 85.8%
Activity (ScN2a [2]): 88%

C/C(=N\Nc1ccnc2cc(Cl)ccc12)c1ccc2c(c1)N(CCN1CCN(C)CC1)c1ccccc1S2
Activity (ScN2a [1]): 55.9%
Activity (ScN2a [2]): 4.4%

C/C(=N\Nc1ccnc2cc(Cl)ccc12)c1ccc2c(c1)N(CCN1CCCCC1)c1ccccc1S2
Activity (ScN2a [1]): 70.2%
Activity (ScN2a [2]): 13.6%

C/C(=N\Nc1ccnc2cc(Cl)ccc12)c1ccc2c(c1)N(CCN1CCOCC1)c1ccccc1S2
Activity (ScN2a [1]): 95.3%
Activity (ScN2a [2]): 70.3%

C/C(=N\Nc1ccnc2cc(Cl)ccc12)c1ccc2c(c1)N(CCN(C)C)c1ccccc1S2
Activity (ScN2a [1]): 60.2%
Activity (ScN2a [2]): 8.6%

C/C(=N\Nc1ccnc2cc(Cl)ccc12)c1ccc2c(c1)Nc1ccccc1S2
Activity (N2a [3]): Non-Toxic
Activity (ScGT1 [6]): 39.2%
Activity (N2a [4]): Non-Toxic
Activity (N2a [5]): Non-Toxic
Activity (ScN2a [7]): 41%
Activity (ScN2a [8]): 98.4%
Activity (N2a [9]): inactive
Activity (ScGT1 [10]): 11%
Activity (ScN2a [11]): 48.7%
Activity (ScN2a [12]): 51.7%
Activity (N2a [13]): inactive
Activity (ScN2a [14]): 117.6%
Activity (ScN2a [15]): 22.6%
Activity (ScN2a [16]): 114.4%
Activity (ScN2a [17]): 9.4%
Activity (ScN2a [18]): 108.2%
Activity (ScGT1 [19]): 42%
Activity (ScN2a [20]): 13.6%
Activity (ScN2a [21]): 90.1%
Activity (ScN2a [22]): 48.8%
Activity (ScN2a [1]): 55.7%
IC50 [23]: 420 nM
Activity (ScN2a [2]): 35.6%
Activity (ScN2a [24]): Non-Toxic
Activity (ScGT1 [25]): 12.3%
Activity (ScN2a [26]): 62.1%
Activity (ScN2a [27]): 65.7%
Activity (ScN2a [28]): 25.2%
Activity (ScN2a [29]): 5.1%

COc1ccc2nc(NC(=O)c3cc4c(=O)n(C)c5cc(Cl)ccc5c4s3)sc2c1
Activity (N2a [3]): Non-Toxic
Activity (N2a [4]): Non-Toxic
Activity (N2a [5]): Non-Toxic
Activity (ScN2a [1]): 69.1%
Activity (ScN2a [2]): 85.4%

Cn1c(=O)c2cc(C(=O)Nc3ccc(Oc4ccccc4)cc3)sc2c2ccc(Cl)cc21
Activity (N2a [3]): Non-Toxic
Activity (N2a [4]): Non-Toxic
Activity (N2a [5]): Non-Toxic
Activity (ScN2a [1]): 92.5%
Activity (ScN2a [2]): 94.4%

Cc1cc(/C=N/Nc2ccnc3cc(Cl)ccc23)c(C)cc1/C=N/Nc1ccnc2cc(Cl)ccc12
Activity (N2a [3]): Non-Toxic
Activity (N2a [4]): Non-Toxic
Activity (N2a [5]): Non-Toxic
Activity (ScN2a [1]): 63.8%
Activity (ScN2a [2]): 70.9%

Reference: ChEMBL document CHEMBL4765297, “In silico/in vitro screening and hit evaluation identified new phenothiazine anti-prion derivatives” (Eur J Med Chem, 2020)
